Screening results deposited in PubChem BioAssay by The Scripps Research Institute Molecular Screening Center.
5HT1E antag = 5-HT1E receptor antagonists, primary screen, cell-based, HTS; CHO 5-HT1E Ga15 NFAT-bla reporter, FRET, antagonist; inhibition, % at 6 µM; hit rate 0.99% among 65,000; AID 571, 2007;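 active = inhibition above a set limit, the mean inhibition across every tested compound plus 3 SD, cut at about 29% in these data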;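 note: signal is the 460 over 535 nm emission ratio of beta-lactamase substrate; 0% = agonist plus DMSO wells and 100% = wells without agonist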
Target sequence (P28566 whole entry, looked up): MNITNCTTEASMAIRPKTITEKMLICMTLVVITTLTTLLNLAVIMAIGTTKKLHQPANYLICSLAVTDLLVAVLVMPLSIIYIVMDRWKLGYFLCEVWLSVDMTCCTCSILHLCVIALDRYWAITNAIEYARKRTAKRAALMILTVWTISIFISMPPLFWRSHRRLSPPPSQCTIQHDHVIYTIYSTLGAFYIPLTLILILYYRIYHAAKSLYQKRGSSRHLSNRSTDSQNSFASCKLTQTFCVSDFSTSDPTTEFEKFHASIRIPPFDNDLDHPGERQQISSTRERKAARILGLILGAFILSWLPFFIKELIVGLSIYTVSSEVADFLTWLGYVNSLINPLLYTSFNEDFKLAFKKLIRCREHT
S1P3 agonist = human S1P3 receptor agonists, primary screen, cell-based, primary and confirmation, NFAT-BLA reporter | hit rate 0.1% among 60,000 | Sphingosine 1-phosphate receptor 3 (Homo sapiens), Q99500 | S1P3 NFAT-BLA reporter cells, agonism, FRET ratio; relative to 1 µM S1P, basal subtracted | activation, % at 4.5 µM | AID 373, 2006;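 active = activation above the screen-wide mean plus 3 SD, cut at about 4.5% in these data, passing the limit was not always enough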
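Benchmarks: high control 1 µM S1P / System: stable CHO line with human S1P3, Gα16, NFAT-BLA reporter / Dosing: single compound concentration, 4.5 µM final / Timing: 4 h compound at 37 °C, 2 h substrate at RT / Measured by: FRET β-lactamase substrate fluorescence, excitation 405 nm, 460/535 nm emission ratio, background-subtracted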
S1P1 ag pot = S1P1 agonists and agonism potentiators, primary screen, cell-based, primary and confirmation screens, CRE-bla reporter; Sphingosine 1-phosphate receptor 1 (Homo sapiens), P21453; S1P1 CRE-bla cells, forskolin, beta-lactamase FRET, potentiator mode; S1P1 agonist co-added at EC20, 2 nM; 100% = saturating reference agonist, 0% = basal; activation, % at 9.5 µM; hit rate 0.57% among 56,000;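 active = activation above a cutoff set at the mean activation of all tested compounds plus 3 SD, cut at about 54% in these data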;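 note: forskolin at 4 µM as EC80 and the EC20 agonist is SEW2871; 100% = SEW2871 at its EC100 plus forskolin at EC80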
Target sequence (P21453 whole entry, looked up): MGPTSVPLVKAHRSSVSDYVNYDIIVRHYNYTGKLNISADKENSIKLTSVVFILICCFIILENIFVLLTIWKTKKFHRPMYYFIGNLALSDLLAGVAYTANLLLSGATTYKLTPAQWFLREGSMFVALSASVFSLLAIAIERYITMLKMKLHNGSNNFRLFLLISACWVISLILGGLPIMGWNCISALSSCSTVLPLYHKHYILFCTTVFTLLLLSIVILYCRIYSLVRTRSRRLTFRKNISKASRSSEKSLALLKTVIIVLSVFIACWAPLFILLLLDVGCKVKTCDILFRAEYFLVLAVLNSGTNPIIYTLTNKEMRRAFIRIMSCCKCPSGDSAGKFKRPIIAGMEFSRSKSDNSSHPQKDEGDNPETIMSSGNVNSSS
5-HT1A blocker = human 5-HT1a receptor antagonists, primary screen, cell-based, CHO, Ga15 NFAT-bla reporter. CHO 5-HT1a Ga15 NFAT-bla reporter, antagonist mode. hit rate 0.68% among 62,000. inhibition, % at 10 µM. 5-hydroxytryptamine receptor 1A (Homo sapiens), P08908;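 active = inhibition above the mean of all tested compounds plus 3 SD, cut at about 43% in these data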;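 note: receptor stimulated by 5-CT agonist at 100 nM near EC80; beta-lactamase reporter measured by ratiometric fluorescence of a cleavable substrate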
HTR1E agonist = 5-HT1E receptor agonists, primary screen, cell-based, HTS. CHO 5-HT1E Ga15 NFAT-bla reporter, FRET; 0% DMSO wells, 100% control agonist wells. activation, % at 6 µM. hit rate 0.69% among 65,000. AID 574, 2007;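 active = activation above a set limit, the screen-wide mean activation plus 3 SD, cut at about 8.5% in these data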;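 note: 100% = positive control agonist at 1 µM giving full maximal response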
HTR1A agonist = human 5-HT1a receptor agonists, primary screen, cell-based, CHO, Ga15 NFAT-bla reporter; 5-hydroxytryptamine receptor 1A (Homo sapiens), P08908; CHO 5-HT1a Ga15 NFAT-bla reporter, FRET ratio; 0% basal, 100% maximal reference agonist; activation, % at 10 µM; hit rate 0.56% among 65,000; AID 567, 2006;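 active = activation above the screen-wide mean activation plus 3 SD, cut at about 19% in these data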;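 note: 0% = DMSO wells and 100% = 5-CT at EC100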
An asterisk follows results filed as active; . = no result given. Only some compounds are listed: those with a hit (about 3% of all), similar ones and a draw of the others.

SMILES | 5HT1E antag | S1P3 agonist | S1P1 ag pot | 5-HT1A blocker | HTR1E agonist | HTR1A agonist
CN(C1=NC(=O)C(CC(=O)Nc2ccc(Br)cc2)S1)c1ccc(O)cc1 (centres undefined) | 4.2 | -1.3 | 14.6 | -8.0 | -0.3 | -0.8
Cc1nnc(SCC(=O)N2c3ccccc3Sc3ccccc32)n1N | -7.0 | 2.5 | -4.7 | 4.0 | 0.0 | -2.8
CCCn1c2ccccc2c2nnc(SCC(=O)OC)nc21 | 29.5* | -0.9 | -0.6 | 21.6 | -1.7 | 1.9
CC(=O)Nc1nc(C)nc(-c2ccccc2)c1C(C)=O | 15.1 | -0.4 | -27.4 | -3.2 | 0.4 | -2.5
COc1cccc(-c2cc(C(=O)Nc3ccccc3SC)no2)c1 | 11.9 | -0.8 | 88.7* | 6.1 | 0.1 | -4.2
COc1ccc(N(CC(=O)N2CCc3ccccc3C2)S(=O)(=O)c2c(C)nn(C)c2C)cc1 | 1.8 | -1.8 | 6.0 | -5.4 | 0.6 | 7.3
CCn1c(SCC(=O)c2cc(C)n(-c3ccc(C(=O)OC)cc3)c2C)nnc1-c1cccnc1 | -7.1 | -0.5 | -8.2 | -3.8 | 0.8 | 1.6
CCCCc1nc(SCC(=O)Nc2ccc(S(N)(=O)=O)cc2)n[nH]1 | -0.1 | 1.7 | -11.2 | -5.1 | 13.9* | -1.3
c1ccc(-c2csc3nnc(SCc4ccc5c(c4)OCO5)n23)cc1 | 29.4* | -0.5 | -21.0 | 2.0 | 1.3 | -2.6
N#Cc1nc(-c2ccc(OCc3ccccc3)cc2)oc1NCc1ccco1 | -14.2 | 0.0 | -15.9 | -22.6 | -0.1 | 0.8
CNc1oc(-c2ccc(OCc3ccccc3)cc2)nc1C#N | -1.7 | 0.4 | 73.3* | -23.8 | -0.3 | -1.2
c1cc(-c2nc3cc(Cc4ccc5oc(-c6ccncc6)nc5c4)ccc3o2)ccn1 | -2.3 | 0.0 | -25.5 | 0.9 | 18.2* | -0.5
Cc1cc(C(=O)COc2ncnc3sccc23)c(C)n1C1CC1 | -6.7 | -0.4 | 17.0 | -6.3 | 0.1 | 19.4*
CCCOC(=O)c1ccc(OCC(O)CN2CCN(C(=O)c3ccccc3)CC2)cc1 (centres undefined) | 0.0 | -0.3 | -21.0 | 2.9 | 47.9* | -0.1
CCNc1nc2c(c(=O)n(C)c(=O)n2C)n1Cc1ccc(Cl)cc1 | 13.8 | -2.4 | 61.4* | 6.2 | 1.3 | 14.0
O=C(NC1CCCCC1)C1CCN(c2cnccn2)CC1 | -4.5 | 0.9 | -6.9 | -1.0 | -0.1 | -5.0
COc1cccc(C2CC(c3ccccc3OC)n3nc(N)nc3N2)c1 (centres undefined) | -7.4 | 0.1 | -14.8 | -5.2 | 0.6 | 0.8
CCC(=O)Nc1nonc1-c1nc2ccccc2n1Cc1ccc(Cl)c(Cl)c1 | 2.0 | -1.6 | -6.7 | -7.3 | -0.1 | -4.7
COc1ccccc1N1CCN(C(=O)CSc2ncccc2-c2nc3ccccc3[nH]2)CC1 | -1.9 | . | . | 14.4 | 21.8* | 5.1
O=C(Nc1cccc(-c2nc3ccccc3[nH]2)c1)c1cccc(NC(=O)c2ccco2)c1 | 43.3* | -0.2 | 3.4 | 32.8 | 0.3 | 2.3
CSc1ccccc1NC(=O)c1cccnc1 | -2.9 | 0.9 | 3.7 | -12.2 | 48.1* | -0.6
N=c1sc2ccccc2n1-c1ccccc1 | 24.7 | . | . | -6.9 | 24.6* | 2.5
CCCc1cc(=O)[nH]c(SCC(=O)c2cc(C)n(C(C)COC)c2C)n1 (centres undefined) | -9.3 | 0.5 | 6.1 | -4.0 | -1.3 | -0.2
O=C(NCc1ccco1)c1cc2ccc(O)cc2oc1=O | -56.7 | 12.0* | -154.1 | -236.6 | 37.6* | 189.2*
CCCn1c(C)cc(C(=O)COc2ncnc3sccc23)c1C | -9.9 | 0.2 | -21.3 | -1.9 | 0.0 | -2.6
SMILES | 5HT1E antag | S1P3 agonist | S1P1 ag pot | 5-HT1A blocker | HTR1E agonist | HTR1A agonist
CCOc1ccccc1NC(=O)Cn1nnc(C(=O)NCc2ccco2)c1N | 73.2* | -1.1 | 6.0 | 34.3 | -0.9 | -1.8
CCn1cc(C(=O)O)c(=O)c2cnc(N3CCN(C(=O)Nc4cccc5ccccc45)CC3)nc21 | -3.8 | -1.5 | -1.7 | -0.9 | 1.3 | -2.5
CCOC(=O)c1sc2nc(NC(=O)C3CC3)sc2c1C | 1.9 | 0.7 | -13.4 | -13.4 | -0.1 | 0.8
CCOC(=O)c1nn(-c2ccc3c(c2)OCO3)cc1O | 10.3 | 0.3 | -50.5 | 3.1 | -0.3 | -5.0
CN1CCN(/C(=N\O)c2nonc2N)CC1 | -6.5 | -1.3 | -14.5 | 1.6 | 54.7* | -3.9
CCc1nnc(NC(=O)CCN2C(=O)c3ccccc3S2(=O)=O)s1 | -3.0 | -0.1 | 1.7 | -0.7 | -0.1 | 0.8
CCOc1ccc(C(=O)Nc2ccc(Cl)cn2)cc1Cl | -1.4 | -1.2 | 72.7* | 9.6 | 1.0 | 0.0
Cn1c(=O)oc2cc(S(=O)(=O)N3CCN(c4ccccn4)CC3)ccc21 | -12.8 | 0.2 | -31.9 | -1.3 | 0.8 | 35.0*
Cc1cc(/C=N/n2cnnc2)c(C)n1-c1ccc(OCc2ccccc2F)cc1 | 28.6* | -1.1 | 141.7* | 36.5 | -0.1 | -2.5
COc1ccc2[nH]c(C)c(CCN3C(=O)OC(C)(C)C3(C)O)c2c1 (centres undefined) | 1.0 | -0.4 | -8.3 | -1.1 | 0.2 | -1.0
CC(C)Cc1nnc(NC(=O)c2ccncc2)s1 | 5.2 | 0.0 | -23.3 | -4.4 | -0.8 | -1.0
Cc1nc(SCc2nc3ccccc3[nH]2)c2oc3ccccc3c2n1 | 39.3* | 0.3 | 5.7 | 31.7 | 0.4 | -0.1
COc1ccccc1N1CCN(Cc2ccc(Br)o2)CC1 | -1.8 | -0.8 | -3.2 | 9.8 | 5.5 | -1.2
C=C1[C@@H](C)C2[C@H](Cc3ccccc3)NC(=O)[C@]23OC(=O)CC[C@H](O)CCC[C@H](C)C/C=C/[C@H]3[C@@H]1O (some centres undefined) | 33.5* | 2.8 | -3.2 | . | 0.5 | -2.0
Cc1ccc(C2c3c(oc4ccccc4c3=O)C(=O)N2c2nnc(C(C)C)s2)o1 (centres undefined) | 32.0* | -1.0 | -13.1 | 0.7 | 2.1 | -1.4
O=C1c2[nH]nc(-c3ccccc3O)c2C(c2ccccc2F)N1Cc1ccco1 (centres undefined) | -1.9 | -1.1 | 11.9 | 43.0* | 0.1 | 4.5
CCCCCCNC(=O)Cc1nc2nc(C)cc(C)n2n1 | 12.3 | . | . | 12.3 | 0.1 | -1.6
COc1ccc2cc(C(=O)NCc3ccco3)c(=O)oc2c1 | 3.5 | -0.2 | 2.0 | 2.3 | 0.1 | 0.2
COc1cc(Cn2c(N)c(C#N)c3nc4ccccc4nc32)cc(OC)c1 | 13.8 | 4.9 | -58.9 | 25.4 | 6.0 | 21.4*
CC(=O)c1sc(NC(=O)C2(F)C(F)(F)C(F)(F)C(F)(F)C(F)(F)C2(F)F)nc1C | 25.4 | -2.6 | 111.0* | 65.0* | 0.6 | 1.2
